Here are results for 22 compounds from ChEMBL document CHEMBL1151747, “Orally bioavailable isothioureas block function of the chemokine receptor CXCR4 in vitro and in vivo” (J Med Chem, 2008).

Data set [1] addresses T1, C-X-C chemokine receptor type 4 (Homo sapiens, UniProt P61073). Kind of data set: Displacement of [125I]CXCL12 from CXCR4 in human CEM cells. The format is cell-based, CCRF-CEM. An outline of the steps: (§1)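 Scintillation proximity assay. Membranes come from CEM cells (human CXCR4) or IR983F cells (rat CXCR4), prepared by homogenization in 20 mM HEPES, 1 mM EDTA pH 7.4 and stored at -80 °C. Nonspecific binding is defined with 400 nM unlabeled CXCL12. Incubation is 2 h at room temperature with shaking, then scintillation counting.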

In data set [2] the target is T1, C-X-C chemokine receptor type 4. Kind of data set: Activity at CXCR4 in human CEM cells assessed as inhibition of CXCL12-induced calcium mobilization. Format: functional, cell-based, CCRF-CEM. In short, it runs like this:
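CEM cells are loaded with 4 µM Fluo-4 for 1 h at 37 °C, washed, then preincubated with antagonist for 2 h. Wells are run in quadruplicate on FLIPR.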

For data set [3], the system named is Human immunodeficiency virus 1. Description: Antiviral activity against X4-tropic HIV1 3B assessed as inhibition of viral attachment. The format is functional, organism-based. The note with it: Human immunodeficiency virus 1, 3B.
Data set [4] addresses C-X-C chemokine receptor type 4 (Rattus norvegicus, UniProt O08565). Description: Displacement of [125I]CXCL12 from CXCR4 in rat IR983F cells. The format is cell-based. An outline of the steps:
as §1
For orientation: Displacement assays read how much labelled ligand stays bound in the presence of the test substance.

In a further data set the target is T2, Cytochrome P450 1A2 (Homo sapiens, UniProt P05177).
T2 sequence (P05177 whole entry): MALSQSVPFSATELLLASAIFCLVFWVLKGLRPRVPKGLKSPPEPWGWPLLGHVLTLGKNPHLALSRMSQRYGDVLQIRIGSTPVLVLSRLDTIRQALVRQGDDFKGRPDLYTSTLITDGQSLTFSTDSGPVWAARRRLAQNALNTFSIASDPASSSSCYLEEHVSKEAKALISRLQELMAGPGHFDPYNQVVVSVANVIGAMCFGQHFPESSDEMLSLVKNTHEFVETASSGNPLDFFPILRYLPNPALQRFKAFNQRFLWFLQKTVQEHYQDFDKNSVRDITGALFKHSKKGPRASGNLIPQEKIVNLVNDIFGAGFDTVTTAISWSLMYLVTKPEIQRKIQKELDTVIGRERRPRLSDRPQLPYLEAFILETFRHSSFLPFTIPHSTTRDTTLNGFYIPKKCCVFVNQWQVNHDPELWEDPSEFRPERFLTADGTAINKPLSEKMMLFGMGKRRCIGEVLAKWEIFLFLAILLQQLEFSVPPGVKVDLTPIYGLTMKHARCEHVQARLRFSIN
Description: Inhibition of CYP1A2. Format: ADME.

The target of a further data set is Cytochrome P450 2C9 (Homo sapiens, UniProt P11712). Kind of data set: Inhibition of CYP2C9. Format: ADME.
A further data set has as its target Cytochrome P450 2C19 (Homo sapiens, UniProt P33261). Description: Inhibition of CYP2C19. The format is ADME.
The target of a further data set is Cytochrome P450 2D6 (Homo sapiens, UniProt P10635). Kind of data set: Inhibition of CYP2D6. The format is ADME.
Another data set concerns the target Cytochrome P450 3A4 (Homo sapiens, UniProt P08684). Description: Inhibition of CYP3A4. Format: ADME.
A short description of data set [5]: Dissociation constant, pKa of the compound. The format is physicochemical.
The nature of data set [6]: Partition coefficient, log P of the compound. Format: physicochemical. The note with it: octanol/water.
Data set [7] is described as follows: Distribution coefficient, log D of the compound. The note with it: octanol/water. The format is physicochemical.
Data set [8] in a line: Intrinsic clearance in human liver microsomes. The format is ADME, Microsome. In short, it runs like this: (§2)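 Compound is incubated with human or rat liver microsomes; intrinsic clearance is given in µL min-1 mg-1.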
The nature of data set [9]: Intrinsic clearance in rat liver microsomes. The format is ADME, Microsome. An outline of the steps: as §2
Data set [10] is described as follows: Solubility in pH 1.0 buffer. The format is physicochemical.
Data set [11] is described as follows: Solubility in pH 6.8 buffer. Format: physicochemical.
Data set [12] can be described thus: Fraction unbound in human serum. The format is ADME, cell-free.
A short description of data set [13]: Fraction unbound in rat serum. The format is ADME, cell-free.
Data set [14] is described as follows: Oral bioavailability in Lewis rat at 10 mg/kg. Format: ADME, organism-based. The note with it: in vivo.
Data set [15] is described as follows: Tmax in Lewis rat at 10 mg/kg, po. The format is ADME, organism-based. Details: dose 10 mg/kg, route oral. The note with it: in vivo.
The nature of data set [16]: Half life in Lewis rat at 10 mg/kg, po. The format is ADME, organism-based. Set-up: dose 10 mg/kg, route oral. The note with it: in vivo.

T1 sequence (P61073 whole entry): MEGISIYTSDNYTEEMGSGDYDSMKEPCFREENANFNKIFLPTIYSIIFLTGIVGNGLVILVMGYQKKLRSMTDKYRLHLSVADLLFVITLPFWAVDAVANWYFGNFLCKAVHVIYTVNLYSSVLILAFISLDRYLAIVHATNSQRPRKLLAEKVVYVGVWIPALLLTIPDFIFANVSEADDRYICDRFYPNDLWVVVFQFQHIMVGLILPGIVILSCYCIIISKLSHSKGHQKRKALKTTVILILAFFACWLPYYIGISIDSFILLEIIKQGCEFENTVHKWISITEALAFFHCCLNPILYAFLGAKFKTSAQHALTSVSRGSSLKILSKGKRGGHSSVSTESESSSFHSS
C-X-C chemokine receptor type 4 (Rattus norvegicus, UniProt O08565), sequence (O08565 whole entry): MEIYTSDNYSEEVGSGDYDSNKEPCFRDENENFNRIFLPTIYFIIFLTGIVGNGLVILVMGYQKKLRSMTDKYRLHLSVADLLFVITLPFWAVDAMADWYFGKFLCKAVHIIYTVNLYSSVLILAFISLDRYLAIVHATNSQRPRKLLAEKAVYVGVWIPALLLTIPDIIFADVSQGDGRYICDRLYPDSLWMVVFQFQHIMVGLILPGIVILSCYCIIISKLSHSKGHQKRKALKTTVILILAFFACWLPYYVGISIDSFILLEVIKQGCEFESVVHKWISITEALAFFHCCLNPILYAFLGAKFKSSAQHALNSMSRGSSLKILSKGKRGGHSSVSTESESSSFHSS
Cytochrome P450 2C9, sequence (P11712 whole entry): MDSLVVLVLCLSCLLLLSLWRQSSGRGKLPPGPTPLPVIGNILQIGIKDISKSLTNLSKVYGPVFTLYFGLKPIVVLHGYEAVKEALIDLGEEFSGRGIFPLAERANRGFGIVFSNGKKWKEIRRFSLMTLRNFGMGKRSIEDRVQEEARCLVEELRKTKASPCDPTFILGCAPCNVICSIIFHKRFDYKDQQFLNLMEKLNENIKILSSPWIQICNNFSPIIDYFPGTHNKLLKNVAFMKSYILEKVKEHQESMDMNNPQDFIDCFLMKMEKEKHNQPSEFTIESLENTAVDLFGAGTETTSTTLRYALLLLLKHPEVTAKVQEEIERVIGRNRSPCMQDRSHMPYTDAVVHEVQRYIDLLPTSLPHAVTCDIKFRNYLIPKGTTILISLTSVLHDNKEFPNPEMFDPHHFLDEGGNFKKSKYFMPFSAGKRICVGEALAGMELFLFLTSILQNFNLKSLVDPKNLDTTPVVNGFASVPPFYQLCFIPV
Cytochrome P450 3A4, sequence (P08684 whole entry): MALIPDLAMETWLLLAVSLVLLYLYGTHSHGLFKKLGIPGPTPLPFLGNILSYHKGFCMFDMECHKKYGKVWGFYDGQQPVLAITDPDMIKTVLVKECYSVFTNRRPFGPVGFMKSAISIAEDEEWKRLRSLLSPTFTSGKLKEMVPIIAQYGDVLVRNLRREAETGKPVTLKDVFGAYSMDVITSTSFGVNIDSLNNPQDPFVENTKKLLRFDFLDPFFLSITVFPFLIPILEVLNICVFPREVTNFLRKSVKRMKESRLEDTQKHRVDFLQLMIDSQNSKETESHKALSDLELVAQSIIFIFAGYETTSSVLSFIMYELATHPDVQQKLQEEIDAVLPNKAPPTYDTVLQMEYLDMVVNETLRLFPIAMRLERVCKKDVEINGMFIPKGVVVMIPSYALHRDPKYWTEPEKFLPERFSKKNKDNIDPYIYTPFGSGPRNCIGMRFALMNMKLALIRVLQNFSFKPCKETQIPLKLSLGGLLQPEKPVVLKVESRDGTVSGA
Cytochrome P450 2C19, sequence (P33261 whole entry): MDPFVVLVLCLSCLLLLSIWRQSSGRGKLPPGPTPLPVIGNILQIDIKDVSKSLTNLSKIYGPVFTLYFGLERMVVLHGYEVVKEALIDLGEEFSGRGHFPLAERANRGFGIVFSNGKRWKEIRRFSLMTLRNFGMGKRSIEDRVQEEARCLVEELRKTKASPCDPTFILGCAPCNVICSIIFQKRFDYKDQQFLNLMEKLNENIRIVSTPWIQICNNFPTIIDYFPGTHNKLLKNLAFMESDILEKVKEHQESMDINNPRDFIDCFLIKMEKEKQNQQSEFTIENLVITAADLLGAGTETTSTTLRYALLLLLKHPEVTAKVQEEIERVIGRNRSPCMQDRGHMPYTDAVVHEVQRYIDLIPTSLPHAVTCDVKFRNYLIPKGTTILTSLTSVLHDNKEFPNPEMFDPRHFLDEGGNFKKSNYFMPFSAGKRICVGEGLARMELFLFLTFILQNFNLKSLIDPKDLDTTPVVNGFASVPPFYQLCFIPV
Cytochrome P450 2D6, sequence (P10635 whole entry): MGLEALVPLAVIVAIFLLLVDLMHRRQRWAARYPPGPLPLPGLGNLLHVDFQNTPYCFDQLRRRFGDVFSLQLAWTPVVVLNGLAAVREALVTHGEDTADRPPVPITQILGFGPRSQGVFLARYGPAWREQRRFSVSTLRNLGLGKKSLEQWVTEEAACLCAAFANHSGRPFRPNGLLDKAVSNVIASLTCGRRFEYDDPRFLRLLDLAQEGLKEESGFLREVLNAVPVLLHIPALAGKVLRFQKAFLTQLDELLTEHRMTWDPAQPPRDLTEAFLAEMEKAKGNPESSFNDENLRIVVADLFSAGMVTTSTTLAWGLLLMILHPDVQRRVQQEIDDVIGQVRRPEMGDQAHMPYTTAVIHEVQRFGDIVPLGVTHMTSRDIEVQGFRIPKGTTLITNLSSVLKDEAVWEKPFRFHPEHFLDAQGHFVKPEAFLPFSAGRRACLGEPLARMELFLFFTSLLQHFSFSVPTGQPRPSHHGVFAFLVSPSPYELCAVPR

In general, IC50 refers to the concentration that inhibits the measured activity by half. As to `c1ccc2c(c1)nc1scc(CS/C(=N\C3CCCCC3)NC3CCCCC3)n12`, the IC50 is greater than 10 µM in data set [1] and 8.12 µM in data set [2].
With `C1=C(CS/C(=N\C2CCCCCCC2)NC2CCCCCCC2)N2CCN=C2S1`, the IC50 in [1] came out at 0.027 µM; in [2], 0.0053 µM.
With `C1=C(CS/C(=N\C2CCCCC2)NC2CCCCC2)N2CCCN=C2S1`, the figures for the IC50 in data set [1] and in data set [2] were 0.185 µM and 0.057 µM, respectively.
`CC(C)/N=C(/NC(C)C)SCC1=CSC2=NCCN12` showed an IC50 in data set [1] greater than 10 µM.
As usually defined, the IC90 is the point of the concentration-response curve where the effect stands at 90%. For the compound `C1=C(CS/C(=N\C2CCCCCC2)NC2CCCCCC2)N2CCN=C2S1`, the IC50 in data set [1] was found to be 0.025 µM; in data set [2] it was 0.0031 µM; in data set [3] it was 0.05 µM. Besides, the IC90 in [3] was determined as 0.82 µM.
For `CCCCCCNC(=NC1CCCCC1)SCC1=CSC2=NCCN12`, the results for the 50% inhibitory concentration (IC50) in [1] and in data set [2] were 0.855 µM and 0.075 µM, respectively.
For `C1=C(CS/C(=N\C2CCCCC2)NC23CC4CC(CC(C4)C2)C3)N2CCN=C2S1`, in that order: 1.87 µM and 0.304 µM.
Turning to `c1cc(CN2CCCNCCNCCCNCC2)ccc1CN1CCCNCCNCCCNCC1` [PLERIXAFOR], in [3], the IC50 came out at 0.003 µM and the IC90 turned out to be 0.05 µM.
Regarding `C1=C(CSC(=NC2CCCCC2)NC2CCCC2)N2CCN=C2S1`, the figures for the half-inhibitory concentration (IC50) in data set [1], in data set [2] and in data set [3] were 0.372 µM, 0.173 µM and 0.47 µM, respectively. Moreover, the IC90 in [3] is greater than 100 µM.
For `c1ccc(CNC(=NC2CCCCC2)SCC2CSC3=NCCN32)cc1` (stereo unspecified), the results for the IC50 in data set [1] and in [2] were 10 µM and 2.22 µM, respectively.
For the compound `C1=C(CSC(=NC2CCCCC2)NC2CCCCCC2)N2CCN=C2S1`, the IC50 in [1] amounted to 0.028 µM; in data set [2], 0.0066 µM; in data set [3] it was 0.04 µM. The IC90 in data set [3] turned out to be 1.14 µM.
In the case of `C1=C(CS/C(=N\C2CCCCC2)Nc2ccccc2)N2CCN=C2S1`, the IC50 is greater than 10 µM in [1] and 5.27 µM in data set [2].
Take `CC1(C)CN2C(CS/C(=N\C3CCCCCC3)NC3CCCCCC3)=CSC2=N1`: the IC50 was determined as 0.0088 µM in [1], 0.0021 µM in [2] and 0.01 µM in [3]. Besides, the IC90 in data set [3] stood at 0.13 µM.
For `CN(/C(=N/C1CCCCC1)SCC1=CSC2=NCCN12)C1CCCCC1`, in that order: 3.38 µM, 0.931 µM, greater than 100 µM and greater than 100 µM.
For the compound `c1ccc(CS/C(=N\C2CCCCC2)NC2CCCCC2)cc1`, the IC50 in [1] and in data set [2] was greater than 10 µM throughout.
As to `C/N=c1/scc(CS/C(=N\C2CCCCC2)NC2CCCCC2)n1C`, the IC50 is greater than 10 µM in [1] and 9.13 µM in data set [2].
Turning to `NC(N)=NCCC[C@@H]1NC(=O)[C@H](CCCN=C(N)N)NC(=O)[C@@H](Cc2ccc(O)cc2)NC(=O)CNC(=O)[C@H](c2ccc3ccccc3c2)NC1=O`, the IC50 in data set [1] came out at 0.109 µM; in data set [4], 1.44 µM.
On to `C1=C(CS/C(=N\C2CCCCC2)NC2CCCCCCC2)N2CCN=C2S1`, for which the results for the IC50 in data set [1] and in [2] were 0.028 µM and 0.008 µM, respectively.
For `C1=C(CS/C(=N\C2CCCC2)NC2CCCC2)N2CCN=C2S1`, in that order: 3.83 µM and 0.493 µM.
For `C1=C(CSC(=NC2CCCCC2)NC2C3CC4CC(C3)CC2C4)N2CCN=C2S1` (stereo unspecified), in that order: 0.081 µM and 0.013 µM.
For `CC(C)(C)C1CCC(NC(=NC2CCCCC2)SCC2=CSC3=NCCN23)CC1` (stereo unspecified), in that order: 1.53 µM and 0.437 µM.
For orientation: pKa means the pH at which an ionisable group is half protonated. Low readings indicate a stronger acid or weaker base, high ones a weaker acid or stronger base. Broadly, the logP is the decadic logarithm of the partition coefficient of the neutral form, usually between octanol and water. A high value points to a more lipophilic compound. One may read the logD as the decadic logarithm of the distribution of all forms, ionised or not, between an organic phase and buffer at a given pH. By microsomal CLint is commonly meant the rate of metabolic loss divided by the concentration. Low values mean greater metabolic stability, high ones faster metabolism. In general, solubility refers to the dissolved amount per volume that the medium holds. A low value points to a poorly soluble substance. One may read the fraction unbound as the share of the substance not bound to proteins or other matrix. Usually bioavailability stands for the share of a dose that reaches the circulation, judged against a reference dose that is usually intravenous. High values mean much systemic uptake, low ones little systemic uptake. Broadly, the Tmax is the time at which the peak concentration occurs. Broadly, the half-life is the time in which the quantity being followed falls by half. High values mean slow decline, low ones rapid decline. Regarding `CC1(C)CN2C(CS/C(=N\C3CCCCC3)NC3CCCCC3)=CSC2=N1`, the IC50 is 0.011 µM in data set [4]; greater than 10 µM at Cytochrome P450 1A2; greater than 10 µM on Cytochrome P450 2C9; 5.2 µM on Cytochrome P450 2C19; 0.4 µM against Cytochrome P450 2D6; greater than 10 µM against Cytochrome P450 3A4. Also, the concentration for half-maximal inhibition (IC50) in data set [3] was 0.007 µM. Besides, the pKa in [5] is 8. In addition, the logP in data set [6] stood at 4.5. The same compound displayed a logD in [7] of 1.2. For the same compound, the microsomal CLint in [8] was 149 µL/min/mg; in data set [9] it was 342 µL/min/mg. Also, the solubility in data set [10] and in [11] was greater than 5000 µg/mL in each case. In addition, the fraction unbound in data set [12] is 0.2; in data set [13], 0.46. The bioavailability in data set [14] is 32%. Besides, the Tmax in data set [15] was determined as 0.5 h. Besides, in data set [16], the half-life was 7.6 h. For the same compound, the IC90 in data set [3] amounted to 0.1 µM.
